In general, IC50 refers to the concentration needed to halve the response being measured. Low readings indicate greater potency, high ones weaker potency.

SMILES strings stand for the structures.

For experiment [1], the target named is T1, Lethal(3)malignant brain tumor-like protein 3 (Homo sapiens, UniProt Q96JM7).
T1 sequence (Q96JM7 whole entry): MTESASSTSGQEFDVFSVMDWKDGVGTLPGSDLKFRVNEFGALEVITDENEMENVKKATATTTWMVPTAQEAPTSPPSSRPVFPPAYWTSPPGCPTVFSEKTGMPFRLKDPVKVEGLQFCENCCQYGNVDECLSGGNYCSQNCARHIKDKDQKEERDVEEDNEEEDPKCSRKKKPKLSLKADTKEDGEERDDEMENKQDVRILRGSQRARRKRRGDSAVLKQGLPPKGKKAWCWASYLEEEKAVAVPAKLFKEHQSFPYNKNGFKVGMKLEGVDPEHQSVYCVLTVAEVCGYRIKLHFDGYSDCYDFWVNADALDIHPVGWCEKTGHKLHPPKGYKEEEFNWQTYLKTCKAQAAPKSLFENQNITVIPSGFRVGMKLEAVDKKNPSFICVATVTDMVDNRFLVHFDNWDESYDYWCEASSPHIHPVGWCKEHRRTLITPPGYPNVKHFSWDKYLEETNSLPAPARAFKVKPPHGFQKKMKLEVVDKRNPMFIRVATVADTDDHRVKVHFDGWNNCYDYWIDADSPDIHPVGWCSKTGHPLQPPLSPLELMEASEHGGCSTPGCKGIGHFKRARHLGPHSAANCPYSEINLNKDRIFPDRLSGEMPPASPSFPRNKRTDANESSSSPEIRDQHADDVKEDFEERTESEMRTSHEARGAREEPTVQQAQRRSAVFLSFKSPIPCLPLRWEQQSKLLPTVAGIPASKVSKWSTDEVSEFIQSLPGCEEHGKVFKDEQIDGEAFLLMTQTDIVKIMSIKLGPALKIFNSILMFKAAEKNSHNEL
The experiment in a line: Inhibition of L3MBTL3 (unknown origin) using H4K20me2 as substrate after 30 mins by LNCE-TR-FRET assay. A general note: TR-FRET usually uses a lanthanide donor and a delayed reading to cut background.

Experiment [2] has as its target T2, Lethal(3)malignant brain tumor-like protein 4 (Homo sapiens, UniProt Q8NA19).
T2 sequence (Q8NA19 whole entry): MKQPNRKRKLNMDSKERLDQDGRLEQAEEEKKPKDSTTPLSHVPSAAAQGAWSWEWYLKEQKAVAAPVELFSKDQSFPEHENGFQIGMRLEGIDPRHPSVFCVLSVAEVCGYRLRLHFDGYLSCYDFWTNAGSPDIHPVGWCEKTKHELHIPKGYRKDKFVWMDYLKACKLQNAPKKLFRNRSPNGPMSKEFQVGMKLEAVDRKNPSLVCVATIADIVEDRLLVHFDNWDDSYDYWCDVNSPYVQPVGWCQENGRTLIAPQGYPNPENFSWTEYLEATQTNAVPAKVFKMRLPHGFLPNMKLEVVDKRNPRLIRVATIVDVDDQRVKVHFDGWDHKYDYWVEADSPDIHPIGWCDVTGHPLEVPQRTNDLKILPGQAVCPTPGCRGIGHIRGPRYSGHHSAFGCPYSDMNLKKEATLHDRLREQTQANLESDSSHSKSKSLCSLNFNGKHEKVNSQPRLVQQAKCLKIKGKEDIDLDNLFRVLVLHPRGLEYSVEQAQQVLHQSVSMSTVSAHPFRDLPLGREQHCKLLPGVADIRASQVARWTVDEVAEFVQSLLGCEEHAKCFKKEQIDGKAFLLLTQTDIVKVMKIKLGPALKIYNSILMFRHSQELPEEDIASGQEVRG
The experiment in a line: Inhibition of L3MBTL4 (unknown origin) after 30 mins by AlphaScreen assay. An outline of the steps: (§1)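 AlphaScreen competition with histone peptide. Compounds in 3-fold, 10-point dilutions, top 10 or 30 μM; buffer 20 mM Tris pH 8.0, 25 mM NaCl, 2 mM DTT, 0.05% Tween-20. Protein-peptide mix 30 min RT, then streptavidin donor plus nickel-chelate acceptor beads (GST acceptor beads for GST-tagged PHF23, JARID1A) 30 min RT dark. Protein-free His6-biotin peptide counterscreen.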

A further experiment addresses PHD finger protein 23 (Homo sapiens, UniProt Q9BUL5). The experiment in a line: Inhibition of PHF23 (unknown origin) after 30 mins by AlphaScreen assay. An outline of the steps:
as §1
For orientation: Alpha assays give light when donor and acceptor beads are brought close together.

Experiment [3] addresses T3, Chromobox protein homolog 7 (Homo sapiens, UniProt O95931).
T3 sequence (O95931 whole entry): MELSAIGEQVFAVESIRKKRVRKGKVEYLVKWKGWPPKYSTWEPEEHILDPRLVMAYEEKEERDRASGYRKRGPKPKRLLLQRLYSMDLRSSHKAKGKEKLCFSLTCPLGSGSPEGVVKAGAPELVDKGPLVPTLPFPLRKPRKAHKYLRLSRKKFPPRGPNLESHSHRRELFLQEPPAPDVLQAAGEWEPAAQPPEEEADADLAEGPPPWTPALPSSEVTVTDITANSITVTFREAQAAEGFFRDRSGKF
As to the kind of experiment: Inhibition of CBX7 (unknown origin) after 30 mins by AlphaScreen assay. An outline of the steps: as §1

Experiment [4] concerns the target Lysine-specific demethylase 5A (Homo sapiens, UniProt P29375). As to the kind of experiment: Inhibition of JARID1A (unknown origin) after 30 mins by AlphaScreen assay. An outline of the steps: (§2)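 AlphaScreen competition with histone peptide. Compounds in 3-fold, 10-point dilutions, top 10 or 30 μM; buffer 20 mM Tris pH 8.0, 25 mM NaCl, 2 mM DTT, 0.05% Tween-20. Protein-peptide mix 30 min RT, then streptavidin donor plus nickel-chelate acceptor beads (GST acceptor beads for GST-tagged PHF23, JARID1A) 30 min RT dark. […] Protein-free His6-biotin peptide counterscreen.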

A further experiment addresses TP53-binding protein 1 (Homo sapiens, UniProt Q12888). The experiment in a line: Inhibition of 53BP1 (unknown origin) after 30 mins by AlphaScreen assay. An outline of the steps:
as §2

PHD finger protein 23, sequence (Q9BUL5 whole entry): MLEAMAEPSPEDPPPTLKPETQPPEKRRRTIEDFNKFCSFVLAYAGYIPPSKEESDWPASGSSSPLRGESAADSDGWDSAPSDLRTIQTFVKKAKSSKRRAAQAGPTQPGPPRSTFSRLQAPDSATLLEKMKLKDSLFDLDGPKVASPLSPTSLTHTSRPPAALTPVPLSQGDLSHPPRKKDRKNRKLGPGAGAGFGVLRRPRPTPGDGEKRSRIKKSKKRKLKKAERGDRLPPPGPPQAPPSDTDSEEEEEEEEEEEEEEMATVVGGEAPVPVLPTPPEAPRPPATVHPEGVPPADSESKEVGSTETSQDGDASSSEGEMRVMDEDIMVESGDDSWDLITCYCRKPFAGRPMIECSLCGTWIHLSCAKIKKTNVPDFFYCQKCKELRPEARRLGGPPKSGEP
Lysine-specific demethylase 5A, sequence (P29375 whole entry): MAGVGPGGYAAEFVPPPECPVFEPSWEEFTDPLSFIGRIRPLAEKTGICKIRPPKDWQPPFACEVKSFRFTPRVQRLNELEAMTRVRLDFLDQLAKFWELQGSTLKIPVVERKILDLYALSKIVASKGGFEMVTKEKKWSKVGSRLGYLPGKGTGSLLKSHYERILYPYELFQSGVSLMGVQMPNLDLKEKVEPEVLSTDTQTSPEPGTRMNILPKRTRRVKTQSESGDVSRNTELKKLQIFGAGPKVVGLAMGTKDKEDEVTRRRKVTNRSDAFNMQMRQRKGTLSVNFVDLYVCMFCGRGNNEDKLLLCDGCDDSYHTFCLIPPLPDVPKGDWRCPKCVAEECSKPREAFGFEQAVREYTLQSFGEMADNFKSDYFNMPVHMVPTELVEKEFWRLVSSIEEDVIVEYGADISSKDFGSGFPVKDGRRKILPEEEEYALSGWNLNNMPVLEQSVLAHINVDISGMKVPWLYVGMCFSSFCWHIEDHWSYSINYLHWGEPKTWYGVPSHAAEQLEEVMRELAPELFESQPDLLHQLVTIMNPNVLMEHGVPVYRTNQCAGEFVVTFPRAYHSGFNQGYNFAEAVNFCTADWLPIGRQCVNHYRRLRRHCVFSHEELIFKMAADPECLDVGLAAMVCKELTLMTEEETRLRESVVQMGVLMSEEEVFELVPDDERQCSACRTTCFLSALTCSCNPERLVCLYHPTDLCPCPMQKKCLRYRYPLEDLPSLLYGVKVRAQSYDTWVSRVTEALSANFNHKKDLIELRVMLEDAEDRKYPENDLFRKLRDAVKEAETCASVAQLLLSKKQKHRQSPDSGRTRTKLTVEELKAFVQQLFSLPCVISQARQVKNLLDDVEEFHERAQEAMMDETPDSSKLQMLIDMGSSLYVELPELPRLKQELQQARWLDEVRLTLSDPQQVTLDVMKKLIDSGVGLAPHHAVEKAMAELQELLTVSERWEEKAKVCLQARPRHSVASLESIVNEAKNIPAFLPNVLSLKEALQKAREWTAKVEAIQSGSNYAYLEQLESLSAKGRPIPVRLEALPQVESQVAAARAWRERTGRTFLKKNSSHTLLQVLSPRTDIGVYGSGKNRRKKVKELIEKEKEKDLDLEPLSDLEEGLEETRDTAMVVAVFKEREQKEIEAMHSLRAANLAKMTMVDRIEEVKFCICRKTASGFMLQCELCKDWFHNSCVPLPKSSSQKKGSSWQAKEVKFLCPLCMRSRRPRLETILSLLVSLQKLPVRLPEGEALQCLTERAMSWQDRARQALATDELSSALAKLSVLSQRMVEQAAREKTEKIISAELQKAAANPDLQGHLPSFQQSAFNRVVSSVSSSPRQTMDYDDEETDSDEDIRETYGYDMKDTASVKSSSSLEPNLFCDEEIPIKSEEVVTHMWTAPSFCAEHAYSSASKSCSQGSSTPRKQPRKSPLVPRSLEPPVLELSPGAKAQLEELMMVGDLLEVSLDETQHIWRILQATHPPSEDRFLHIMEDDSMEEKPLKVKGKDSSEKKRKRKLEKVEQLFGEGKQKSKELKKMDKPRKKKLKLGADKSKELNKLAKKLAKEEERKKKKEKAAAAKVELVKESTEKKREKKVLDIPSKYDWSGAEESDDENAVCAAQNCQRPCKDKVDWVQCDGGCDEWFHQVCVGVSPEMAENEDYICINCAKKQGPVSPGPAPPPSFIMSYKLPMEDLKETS
TP53-binding protein 1, sequence (Q12888 whole entry): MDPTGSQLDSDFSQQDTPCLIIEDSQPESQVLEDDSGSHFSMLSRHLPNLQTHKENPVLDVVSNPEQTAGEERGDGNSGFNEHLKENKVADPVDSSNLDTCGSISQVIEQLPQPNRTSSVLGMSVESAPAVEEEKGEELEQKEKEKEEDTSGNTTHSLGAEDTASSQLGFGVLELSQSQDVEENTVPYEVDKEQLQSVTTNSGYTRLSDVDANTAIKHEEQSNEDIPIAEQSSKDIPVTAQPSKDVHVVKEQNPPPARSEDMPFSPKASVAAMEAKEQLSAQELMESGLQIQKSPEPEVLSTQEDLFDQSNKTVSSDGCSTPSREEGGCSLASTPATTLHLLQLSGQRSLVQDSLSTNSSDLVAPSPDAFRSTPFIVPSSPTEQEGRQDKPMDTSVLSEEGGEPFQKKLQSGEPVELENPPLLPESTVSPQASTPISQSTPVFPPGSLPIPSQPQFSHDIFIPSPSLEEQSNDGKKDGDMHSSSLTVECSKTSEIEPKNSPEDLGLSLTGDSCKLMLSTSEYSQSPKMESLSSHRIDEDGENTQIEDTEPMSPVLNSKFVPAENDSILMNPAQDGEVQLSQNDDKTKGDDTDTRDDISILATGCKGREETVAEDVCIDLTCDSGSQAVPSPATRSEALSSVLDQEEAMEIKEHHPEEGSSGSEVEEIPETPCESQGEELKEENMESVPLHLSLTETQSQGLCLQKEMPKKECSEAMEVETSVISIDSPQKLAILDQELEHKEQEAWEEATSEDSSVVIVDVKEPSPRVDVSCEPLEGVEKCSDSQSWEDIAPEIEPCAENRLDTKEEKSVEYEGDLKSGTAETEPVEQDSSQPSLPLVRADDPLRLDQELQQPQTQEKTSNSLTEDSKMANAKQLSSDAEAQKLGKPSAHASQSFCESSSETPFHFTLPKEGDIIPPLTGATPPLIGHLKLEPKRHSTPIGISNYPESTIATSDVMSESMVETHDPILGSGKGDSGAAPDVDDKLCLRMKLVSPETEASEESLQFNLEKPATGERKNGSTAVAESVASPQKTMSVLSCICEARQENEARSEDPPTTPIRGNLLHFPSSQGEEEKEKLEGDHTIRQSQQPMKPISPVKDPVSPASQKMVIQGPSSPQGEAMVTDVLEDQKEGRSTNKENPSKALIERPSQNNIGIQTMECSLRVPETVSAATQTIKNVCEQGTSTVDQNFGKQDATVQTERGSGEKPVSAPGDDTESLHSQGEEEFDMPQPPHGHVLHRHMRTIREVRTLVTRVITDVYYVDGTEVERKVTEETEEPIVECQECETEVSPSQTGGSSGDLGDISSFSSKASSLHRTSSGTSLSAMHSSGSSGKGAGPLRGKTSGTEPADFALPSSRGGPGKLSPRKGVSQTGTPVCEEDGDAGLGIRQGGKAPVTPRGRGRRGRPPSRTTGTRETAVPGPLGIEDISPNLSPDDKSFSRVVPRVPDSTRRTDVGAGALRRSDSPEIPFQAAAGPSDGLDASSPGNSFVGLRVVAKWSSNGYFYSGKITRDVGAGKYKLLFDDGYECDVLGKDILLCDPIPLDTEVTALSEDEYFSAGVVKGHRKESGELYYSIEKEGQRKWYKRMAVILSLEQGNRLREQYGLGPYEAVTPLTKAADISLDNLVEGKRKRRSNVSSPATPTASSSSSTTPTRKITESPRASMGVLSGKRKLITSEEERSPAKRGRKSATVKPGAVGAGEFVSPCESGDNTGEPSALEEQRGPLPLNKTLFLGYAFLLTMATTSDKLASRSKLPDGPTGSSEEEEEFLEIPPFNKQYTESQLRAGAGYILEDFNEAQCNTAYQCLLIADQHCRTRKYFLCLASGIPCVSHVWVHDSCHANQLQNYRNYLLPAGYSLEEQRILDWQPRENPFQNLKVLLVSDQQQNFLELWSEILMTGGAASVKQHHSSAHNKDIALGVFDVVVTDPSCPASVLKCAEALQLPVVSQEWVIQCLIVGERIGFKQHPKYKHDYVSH

On to `O=C(c1ccc(C(=O)N2CCC(N3CCCC3)CC2)nc1)N1CCC(N2CCCC2)CC1`, for which the IC50 was 0.061 µM in experiment [1]; over 10 µM in experiment [2]; over 10 µM against PHD finger protein 23; over 10 µM in experiment [3]; over 10 µM in experiment [4]; over 10 µM on TP53-binding protein 1.
With `O=C(c1ccc(C(=O)N2CCCC(N3CCCC3)CC2)cc1)N1CCCC(N2CCCC2)CC1` (stereo unspecified), the IC50 in experiment [1] was 0.11 µM; in experiment [2], over 10 µM; against PHD finger protein 23, over 10 µM; in experiment [3], over 10 µM; in experiment [4], over 10 µM; on TP53-binding protein 1, over 10 µM.
`O=C(c1ccc(C(=O)N2CCC(N3CCCC3)CC2)cc1)N1CCC(C2CCNCC2)CC1`: the concentration for half-maximal inhibition (IC50) in experiment [1] was 0.8 µM; in experiment [2] it was over 10 µM; at PHD finger protein 23, over 10 µM; in experiment [3], over 10 µM; in experiment [4], over 10 µM; at TP53-binding protein 1, over 10 µM.
Take `O=C(c1ccc(C(=O)N2CCC(N3CCCC3)CC2)c(Br)c1)N1CCC(N2CCCC2)CC1`: the IC50 in experiment [1] is 0.074 µM; in experiment [2], over 10 µM; on PHD finger protein 23, over 10 µM; in experiment [3], over 10 µM; in experiment [4], over 10 µM; on TP53-binding protein 1, over 10 µM.
Turning to `O=C(c1ccc(C(=O)N2CC3(CCNC3)C2)cc1)N1CCC(N2CCCC2)CC1`, the IC50 is 2.7 µM in experiment [1]; over 10 µM in experiment [2]; over 10 µM on PHD finger protein 23; over 10 µM in experiment [3]; over 10 µM in experiment [4]; over 10 µM on TP53-binding protein 1.
On to `O=C(c1ccc(C(=O)N2CCC(N3CCCC3)CC2)cc1)N1CCC(C2CCCN2)CC1` (stereo unspecified), for which the IC50 is 0.092 µM in experiment [1]; over 10 µM in experiment [2]; over 10 µM against PHD finger protein 23; over 10 µM in experiment [3]; over 10 µM in experiment [4]; over 10 µM at TP53-binding protein 1.
Regarding `O=C(c1cccc(C(=O)N2CCC(N3CCCC3)CC2)c1)N1CCC(N2CCCC2)CC1`, the IC50 in experiment [1] was 0.29 µM; in experiment [2], over 10 µM; against PHD finger protein 23, over 10 µM; in experiment [3] it was over 10 µM; in experiment [4], over 10 µM; on TP53-binding protein 1 it was over 10 µM.
With `O=C(c1ccc2cc(C(=O)N3CCC(N4CCCC4)CC3)ccc2c1)N1CCC(N2CCCC2)CC1`, the IC50 in experiment [1] is 0.45 µM; in experiment [2], over 10 µM; against PHD finger protein 23, over 10 µM; in experiment [3] it was over 10 µM; in experiment [4], over 10 µM; at TP53-binding protein 1 it was over 10 µM.
Regarding `O=C(NCCCN1CCCC1)c1ccc(C(=O)N2CCC(N3CCCC3)CC2)cc1`, the IC50 was 0.34 µM in experiment [1]; over 10 µM in experiment [2]; over 10 µM against PHD finger protein 23; over 10 µM in experiment [3]; over 10 µM in experiment [4]; over 10 µM on TP53-binding protein 1.
As for `O=C(c1ccc(C(=O)N2CC3CCC(C2)C3N2CCCC2)cc1)N1CC2CCC(C1)C2N1CCCC1` (stereo unspecified), the IC50 in experiment [1] is 0.28 µM; in experiment [2], over 10 µM; against PHD finger protein 23, over 10 µM; in experiment [3], over 10 µM; in experiment [4] it was over 10 µM; at TP53-binding protein 1 it was over 10 µM.
On to `O=C(c1ccc(C(=O)N2CCC(N3CCCC3)CC2)c(-c2ccccc2)c1)N1CCC(N2CCCC2)CC1`, for which the IC50 in experiment [1] was 0.061 µM; in experiment [2] it was over 10 µM; on PHD finger protein 23, over 10 µM; in experiment [3], over 10 µM; in experiment [4] it was over 10 µM; at TP53-binding protein 1, over 10 µM.
In the case of `O=C(c1ccc(N2CCC(N3CCCC3)CC2)cc1)N1CCC(N2CCCC2)CC1`, the IC50 in experiment [1] was 0.15 µM; in experiment [2] it was 8.4 µM; against PHD finger protein 23, over 10 µM; in experiment [3] it was over 10 µM; in experiment [4], over 10 µM; at TP53-binding protein 1, 7.4 µM.
In the case of `O=C(c1ccc(C(=O)N2CC3CCC(C2)C3N2CCCC2)cc1)N1CCC(N2CCCC2)CC1` (stereo unspecified), the IC50 was 0.092 µM in experiment [1]; over 10 µM in experiment [2]; over 10 µM at PHD finger protein 23; over 10 µM in experiment [3]; over 10 µM in experiment [4]; over 10 µM on TP53-binding protein 1.
In the case of `O=C(c1ccc(C(=O)N2CCC(N3CCCC3)C2)cc1)N1CCC(N2CCCC2)CC1` (stereo unspecified), the IC50 is 0.22 µM in experiment [1]; over 10 µM in experiment [2]; over 10 µM against PHD finger protein 23; over 10 µM in experiment [3]; over 10 µM in experiment [4]; over 10 µM on TP53-binding protein 1.
As for `O=C(c1ccc(C(=O)N2CCC(N3CCCC3)CC2)cc1)N1CCCC(N2CCCC2)CC1` (stereo unspecified), the IC50 was 0.074 µM in experiment [1]; over 10 µM in experiment [2]; over 10 µM against PHD finger protein 23; over 10 µM in experiment [3]; over 10 µM in experiment [4]; over 10 µM on TP53-binding protein 1.
`CN(C)C1CCN(C(=O)c2ccc(C(=O)N3CCC(N(C)C)CC3)cc2)CC1`: the IC50 in experiment [1] was 8 µM; in experiment [2] it was over 10 µM; against PHD finger protein 23 it was over 10 µM; in experiment [3] it was over 10 µM; in experiment [4], over 10 µM; at TP53-binding protein 1, over 10 µM.
Regarding `O=C(c1ccc(C(=O)N2CCC3(CCNC3)CC2)cc1)N1CCC(N2CCCC2)CC1`, the IC50 in experiment [1] is 0.62 µM; in experiment [2], over 10 µM; at PHD finger protein 23 it was over 10 µM; in experiment [3], over 10 µM; in experiment [4], over 10 µM; on TP53-binding protein 1, over 10 µM.
Regarding `O=C(c1c(F)c(F)c(C(=O)N2CCC(N3CCCC3)CC2)c(F)c1F)N1CCC(N2CCCC2)CC1`, the IC50 in experiment [1] is 0.13 µM; in experiment [2] it was over 10 µM; against PHD finger protein 23, over 10 µM; in experiment [3] it was over 10 µM; in experiment [4], over 10 µM; on TP53-binding protein 1, over 10 µM.
As for `O=C(c1ccc(C(=O)N2CCC(N3CCCC3)CC2)cc1)N1CCC(N2CCCCCC2)CC1`, the concentration for half-maximal inhibition (IC50) in experiment [1] is 0.21 µM; in experiment [2], over 10 µM; at PHD finger protein 23, over 10 µM; in experiment [3], over 10 µM; in experiment [4], over 10 µM; on TP53-binding protein 1, over 10 µM.
For `CN1CCN2CC(NC(=O)c3ccc(C(=O)N4CCC(N5CCCC5)CC4)cc3)CC2C1` (stereo unspecified), the IC50 was 4.5 µM in experiment [1]; over 10 µM in experiment [2]; over 10 µM at PHD finger protein 23; over 10 µM in experiment [3]; over 10 µM in experiment [4]; over 10 µM on TP53-binding protein 1.
`CCN1Cc2ccc(NC(=O)c3ccc(C(=O)N4CCC(C5CCCN5)CC4)cc3Nc3ccccc3)cc2C1` (stereo unspecified): the IC50 in experiment [1] is 0.16 µM; in experiment [2], over 10 µM; on PHD finger protein 23 it was over 10 µM; in experiment [3], over 10 µM; in experiment [4], over 10 µM; on TP53-binding protein 1, 3.5 µM.

(Values after ChEMBL document CHEMBL2424619, “Small-molecule ligands of methyl-lysine binding proteins: optimization of selectivity for L3MBTL3” (J Med Chem, 2013).)
